The source of these data is ChEMBL document CHEMBL1134118, “Inhibition of serine proteases: activity of 1,3-diazetidine-2,4-diones” (Bioorg Med Chem Lett, 2001).

Data set [1] has as its target T1, Chymase (Homo sapiens, UniProt P23946).
T1 sequence (P23946 whole entry): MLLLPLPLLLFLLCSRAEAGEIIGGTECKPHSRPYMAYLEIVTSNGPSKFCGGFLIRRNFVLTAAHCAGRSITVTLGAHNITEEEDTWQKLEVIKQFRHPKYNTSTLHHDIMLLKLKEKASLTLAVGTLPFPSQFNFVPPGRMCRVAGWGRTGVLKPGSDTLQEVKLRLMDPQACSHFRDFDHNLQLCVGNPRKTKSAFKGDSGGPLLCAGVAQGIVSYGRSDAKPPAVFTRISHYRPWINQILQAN
Kind of data set: Compound was evaluated for its inhibitory activity against human Serine protease chymase. In outline: (§1)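 Purified human chymase preincubated with inhibitor (DMSO solution) for 30 min at 37 °C in 0.1 M Tris–HCl pH 8.0 with 1.8 M NaCl. Reaction started with succinyl-Ala-Ala-Pro-Phe-p-nitroanilide. Absorbance at 405 nm read after 2 h at 37 °C. IC50 calculated from inhibition of p-nitroaniline formation at each concentration.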

A further data set concerns the target T2, Cathepsin G (Homo sapiens, UniProt P08311).
T2 sequence (P08311 whole entry): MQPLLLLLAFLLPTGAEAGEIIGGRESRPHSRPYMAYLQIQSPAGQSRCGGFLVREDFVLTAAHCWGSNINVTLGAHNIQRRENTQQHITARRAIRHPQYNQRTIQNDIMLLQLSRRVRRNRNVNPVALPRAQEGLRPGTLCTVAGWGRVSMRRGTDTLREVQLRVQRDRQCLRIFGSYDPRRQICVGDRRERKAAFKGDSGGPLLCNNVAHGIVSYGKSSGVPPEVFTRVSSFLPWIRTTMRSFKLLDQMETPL
Kind of data set: Compound was evaluated for its inhibitory activity against human cathepsin G.

In a further data set the target is T3, Neutrophil elastase (Homo sapiens, UniProt P08246).
T3 sequence (P08246 whole entry): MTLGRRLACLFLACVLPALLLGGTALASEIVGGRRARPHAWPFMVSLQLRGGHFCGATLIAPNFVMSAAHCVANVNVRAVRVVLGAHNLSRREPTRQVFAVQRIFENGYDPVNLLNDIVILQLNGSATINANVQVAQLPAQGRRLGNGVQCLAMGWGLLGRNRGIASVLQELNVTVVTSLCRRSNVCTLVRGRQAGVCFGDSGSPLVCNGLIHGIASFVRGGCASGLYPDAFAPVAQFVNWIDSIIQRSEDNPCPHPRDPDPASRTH
In words: Compound was evaluated for its inhibitory activity against human neutrophil elastase. In outline:
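Purified human neutrophil elastase with chromogenic substrate N-succinyl-Ala-Ala-Val-pNA. Buffer 50 mM Tris-HCl pH 8.0 containing 2 mM CaCl2.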

Data set [2] has as its target T4, Plasminogen (Homo sapiens, UniProt P00747). In words: Compound was evaluated for its inhibitory activity against human plasmin. In outline:
(§2)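 Purified human plasmin assayed with chromogenic substrate Chromozym PL. Buffer 50 mM Tris-HCl pH 7.5 containing 50 mM NaCl.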

In data set [3] the target is T1, Chymase. In words: Compound was evaluated for its inhibitory activity against human Serine protease chymase up to a concentration > 10000 nM; NA= not active. In outline:
as §1

The target of the next data set is Prothrombin (Homo sapiens, UniProt P00734). In words: Compound was evaluated for its inhibitory activity against human thrombin. In outline:
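Purified thrombin with a chromogenic substrate. Buffer 0.1 M Tris-HCl pH 8.0 containing 10 mM CaCl2 and 0.1 M NaCl.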

In the next data set the target is T5, Serine protease 1 (Bos taurus, UniProt P00760).
T5 sequence (P00760 whole entry): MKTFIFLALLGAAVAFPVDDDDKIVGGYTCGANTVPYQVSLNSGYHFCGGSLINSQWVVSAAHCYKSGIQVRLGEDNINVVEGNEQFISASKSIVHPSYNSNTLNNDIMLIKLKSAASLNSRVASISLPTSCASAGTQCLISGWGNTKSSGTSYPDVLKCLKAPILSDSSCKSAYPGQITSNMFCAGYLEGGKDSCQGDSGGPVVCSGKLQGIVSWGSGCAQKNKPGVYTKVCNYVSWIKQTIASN
In words: Compound was evaluated for its inhibitory activity against bovine pancreatic trypsin. In outline:
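Purified trypsin with a chromogenic substrate. Buffer 50 mM Tris-HCl pH 8.0 containing 2 mM CaCl2.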

Data set [4] is described as follows: Half life was determined. Type of data set: ADME. Particulars: sodium methoxide 10 mM in methanol, 21 °C. In outline: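 Chemical stability: 1 μmol compound added to 1 mL of 10 mM sodium methoxide in methanol, stirred at 21 °C. Aliquots removed every 2 h and analysed by reverse-phase HPLC to give t1/2.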
The target in data set [5] is T4, Plasminogen. Kind of data set: Compound was evaluated for its inhibitory activity against human plasmin up to a concentration > 1000 nM; NA= not activity. The settings on record: in the assay text read “> 10000 nM” for “> 1000 nM”. In outline:
as §2

As a reminder, the IC50 is the midpoint of a concentration-inhibition curve. Higher therefore signals weaker potency. What is called half-life is the time in which the quantity being followed falls by half. A high value points to slow loss.

Structures are written as SMILES. Calls of active or inactive are those of the source. The calls are words filed in the database; no cut-off is given here.

T4 sequence (P00747 97-580 limits assumed): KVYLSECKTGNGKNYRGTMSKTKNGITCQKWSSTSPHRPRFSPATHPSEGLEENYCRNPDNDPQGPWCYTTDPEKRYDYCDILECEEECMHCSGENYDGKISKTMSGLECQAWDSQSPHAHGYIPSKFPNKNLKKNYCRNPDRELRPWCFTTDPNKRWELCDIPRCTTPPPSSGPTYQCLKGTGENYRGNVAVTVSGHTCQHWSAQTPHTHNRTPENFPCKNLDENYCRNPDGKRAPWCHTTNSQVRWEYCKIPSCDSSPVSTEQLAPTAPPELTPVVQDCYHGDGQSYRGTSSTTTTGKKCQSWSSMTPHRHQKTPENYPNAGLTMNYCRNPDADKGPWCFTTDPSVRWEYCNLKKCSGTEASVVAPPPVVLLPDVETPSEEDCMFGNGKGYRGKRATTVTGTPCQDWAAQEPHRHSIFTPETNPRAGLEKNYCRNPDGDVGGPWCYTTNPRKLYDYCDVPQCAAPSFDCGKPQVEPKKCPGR
T4 sequence (P00747 581-810 limits assumed): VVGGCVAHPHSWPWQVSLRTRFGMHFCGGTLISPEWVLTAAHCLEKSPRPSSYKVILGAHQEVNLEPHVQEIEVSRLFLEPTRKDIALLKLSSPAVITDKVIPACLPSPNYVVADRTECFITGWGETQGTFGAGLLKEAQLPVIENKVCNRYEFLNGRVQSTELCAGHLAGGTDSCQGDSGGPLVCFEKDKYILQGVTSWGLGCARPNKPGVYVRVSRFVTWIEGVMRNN

Take `COc1cccc(CN2C(=O)N(Cc3cccc(OC)c3)C2=O)c1`: half-maximal inhibition against Chymase [1] (IC50) was put at 2.3 nM.

For the compound `CCN1C(=O)N(CC)C1=O`, the IC50 on Cathepsin G is 740 nM; against Neutrophil elastase, 58 nM; on Plasminogen [2] it was > 10000 nM; against Chymase [3], “Not Active”; on Prothrombin it was 5600 nM; on Serine protease 1 it was 39000 nM.

`COc1ccc(CN2C(=O)N(Cc3ccc(OC)cc3)C2=O)cc1` came in with an IC50 at Chymase [1] of 2 nM.

The compound `O=C1N(c2ccc3c(c2)OCO3)C(=O)N1c1ccc2c(c1)OCO2` showed an IC50 against Chymase [1] of 48 nM.

`O=C1N(Cc2ccc3c(c2)OCO3)C(=O)N1Cc1ccc2c(c1)OCO2` registered an IC50 at Chymase [1] of 0.85 nM.

Consider `O=C1N(Cc2ccccc2)C(=O)N1Cc1ccccc1`, for which the IC50 on Neutrophil elastase turned out to be 100 nM; against Plasminogen [2] it was 2900 nM; at Prothrombin, 72 nM; at Serine protease 1, 39 nM; on Chymase [1], 4 nM. Besides, the half-life in data set [4] is 9.5 h.

For the compound `Cc1ccc(N2C(=O)N(c3ccc(C)cc3)C2=O)cc1`, the IC50 on Neutrophil elastase is 230 nM; against Prothrombin, 2300 nM; at Serine protease 1 it was 200 nM; against Chymase [1], 140 nM. The NA entry at Plasminogen [5] was “inactive”.

For `CCOC(=O)CN1C(=O)N(CC(=O)OCC)C1=O`, the IC50 result against Chymase [3] is “Not Active”.
